Reference: paper PMC8605766 (ACS chemical neuroscience, 2021)
Values joined by “and” are separate entries in the source; they are usually repeats but may differ in a detail not shown here. Equal entries are not always repeated. Values belong to the compound of their own block, whether it stands above or below them.

What was measured:
[1] = molecular target: S1PR1 (Rattus norvegicus, UniProt P48303); assay: In vitro autoradiography of [^3H]CS1P1 in the rat brain and spinal cord; type: binding; conditions: 10 μM NIBR-0213
Chain of S1PR1 (P48303 whole entry): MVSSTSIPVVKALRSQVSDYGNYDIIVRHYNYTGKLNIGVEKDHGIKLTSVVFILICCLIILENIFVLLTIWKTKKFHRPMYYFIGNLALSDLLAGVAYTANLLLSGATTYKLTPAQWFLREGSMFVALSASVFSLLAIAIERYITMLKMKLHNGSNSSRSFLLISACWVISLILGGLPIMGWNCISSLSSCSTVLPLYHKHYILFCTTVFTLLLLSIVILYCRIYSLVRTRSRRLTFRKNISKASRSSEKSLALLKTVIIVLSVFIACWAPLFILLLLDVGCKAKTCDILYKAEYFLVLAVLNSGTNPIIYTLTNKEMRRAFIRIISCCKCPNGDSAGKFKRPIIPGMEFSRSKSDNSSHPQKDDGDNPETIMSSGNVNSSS
Procedure, shortened: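 Frozen 14 μm sections from adult SD rat brain and spinal cord, pre-incubated 5 min at RT in HBSS with 10 mM HEPES, 5 mM MgCl₂, 0.2% BSA, 0.1 mM EDTA, pH 7.4. Labelled with 0.5 nM radioligand, 1 h at RT with shaking. […] Washed 3 × 5 min, ice-cold water dip, air-dried overnight. Film exposure 15 days with tritium standards. Specific binding = total − nonspecific in randomly chosen ROIs.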

[2] = tested on: MS patients; conditions: particularly deep gray matter structures; cited from earlier work
[3] = molecular target: recombinant human S1PR1 (hS1PR1) membranes (Homo sapiens, UniProt P21453); assay: Competition binding assay against [^3H]CS1P1 with recombinant hS1PR1 membranes; conditions: displacement of 8 nM [^3H]CS1P1, recombinant hS1PR1 membranes
Chain of recombinant human S1PR1 (hS1PR1) membranes (P21453 whole entry): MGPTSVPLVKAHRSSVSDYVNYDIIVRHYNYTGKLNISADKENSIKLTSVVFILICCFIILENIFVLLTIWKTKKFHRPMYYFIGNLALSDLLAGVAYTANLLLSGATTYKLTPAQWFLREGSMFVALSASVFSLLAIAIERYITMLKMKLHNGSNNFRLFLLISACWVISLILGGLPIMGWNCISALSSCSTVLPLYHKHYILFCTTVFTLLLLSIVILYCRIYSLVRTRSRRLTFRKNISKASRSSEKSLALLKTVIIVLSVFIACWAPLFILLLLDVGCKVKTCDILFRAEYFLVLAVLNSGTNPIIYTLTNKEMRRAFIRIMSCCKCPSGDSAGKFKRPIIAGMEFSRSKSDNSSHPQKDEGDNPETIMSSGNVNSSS

Structure (SMILES): Cc1cc([C@@H](C)Nc2cccc(-c3cc(C)c(C(=O)N[C@@H](C)C(=O)O)c(C)c3)c2)ccc1Cl [NIBR-0213]
blocking of [^3H]CS1P1 radioactivity [1]: can be blocked

Structure (SMILES): CCCCCCCCc1ccc(CCC(N)(CO)CO)cc1 [fingolimod]
effect on brain atrophy [2]: reduced brain atrophy

Ki [3]: < 10 nM and 5.7 nM
Structure (SMILES): CCCCCCCCCCCCC/C=C/[C@@H](O)[C@@H](N)COP(=O)(O)O [S1P, Sphingosine-1-phosphate]
